About 50 (0.08%) of roughly 62,000 compounds were called active. This is one part of a sample in which actives are shown more often than they occur. A number with no mark means an inactive call.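 How the source made its calls: active means inhibition above 30% in each of the two pooled mixtures holding the compound, so the lower value exceeds 30%; inactive means the rest.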
Test: alternative complement pathway inhibitors, primary screen, biochemical, ELISA, human serum, orthogonally pooled compounds (AID 1235);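 further: 0% = serum in Mg-EGTA without compound and 100% = EDTA serum blank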
Details: LPS-coated ELISA, C3 deposition, tested in compound mixtures, at 5 µM, active compounds read high
Method in brief: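 Medium: diluted human serum in Mg2+-EGTA GVB++. Assay system: human serum complement alternative pathway, C3 deposition onto LPS. Also added: Plate-bound LPS. Technique: Anti-C3 ELISA, OD 450 nm. Measure: percent inhibition. Incubation: 1 h at 37 °C. Dosing: 5 µM each compound, pools of ten, 50 µM per pool.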

| SMILES | inhibition |
| --- | --- |
| CCOC(=O)N1CCN(CC(=O)c2ccc3c(c2)CCN3)CC1 | 22.3% |
| FC(F)(F)c1nnc2sc(-c3ccco3)nn12 | 7.12% |
| CN(C(=O)COc1nnc(-c2cccs2)c(-c2cccs2)n1)c1ccccc1 | 7.72% |
| O=C1CC2(CCCCC2)Oc2ccc(OCC(=O)N3CCOCC3)cc21 | 9.94% |
| COCCNC(=O)c1snc2ccc(Cl)cc12 | -12.7% |
| CCOc1ccc(CNC(=O)C2CC(=O)N(C3CCCC3)C2)cc1OC (stereo unspecified) | 18.4% |
| COCCCNC(=O)CSc1nc2ccc(N3CCOCC3)cc2c(=O)n1CCc1ccccc1 | 22.2% |
| COc1ccc(S(=O)(=O)N(CCCN2CCCC2=O)Cc2cc3c(C)ccc(C)c3[nH]c2=O)cc1 | 5.72% |
| O=C(C1CCN(CC2CCCCC2)CC1)N1CCCC1 | 4.05% |
| C[N+](C)(C)CCNC(=O)c1c(O)c2c([nH]c1=O)CCCC2 | 4.27% |
| Cc1ccc(OS(=O)Nc2cccc3nccnc23)cc1 (stereo unspecified) | 10% |
| C=C(C)Cn1c(N2CCN(CC)CC2)nc2c1c(=O)[nH]c(=O)n2C | -2.46% |
| CC(C)(C)NC(=O)C(c1ccncc1)N(C(=O)CNC(=O)c1ccco1)c1ccc2c(c1)OCO2 (stereo unspecified) | 4.9% |
| Cc1cc(C)nc(NC(=O)C(C)N2C(=O)c3ccccc3C2=O)n1 (stereo unspecified) | 4.23% |
| COC(=O)c1oc2ccc(Br)cc2c1NC(C)=O | 11.8% |
| COc1ccc(-c2nc(CS(=O)CC(=O)NCc3cccnc3)c(C)o2)cc1OC (stereo unspecified) | 10.4% |
| CCOC(=O)c1oc2ccccc2c1NC(=O)c1cccs1 | 0.31% |
| O=C1OC(NC(=O)c2ccccc2)C(N2CCOCC2)=C1Cl (stereo unspecified) | 18.5% |
| O=C(Nc1ccc(S(=O)(=O)N2CCCCC2)cc1)c1cnccn1 | 13.5% |
| COc1ccc(C2SCCN2S(=O)(=O)c2ccccc2)cc1OC (stereo unspecified) | 21.6% |
| CCOc1ccccc1NC(=O)CCc1ccc(C)o1 | 9.69% |

| SMILES | inhibition |
| --- | --- |
| CCN(CC)c1ccc(C(=O)OCC(=O)c2ccco2)cc1 | -18.9% |
| Cc1cc(N(C)C)cc(C)[n+]1[O-] | 13.5% |
| CCOC(=O)C(CCOc1cccc(CC)c1)C(=O)OCC | 9.83% |
| O=C(CCCN1C(=O)C2C3C=CC(C3)C2C1=O)N1CCN(c2ccccc2)CC1 (stereo unspecified) | 11.5% |
| Cc1nc2nc(CSc3nc4ccccc4s3)cc(=O)n2[nH]1 | 8.57% |
| COC(=O)c1ccc(N(CC(=O)NC2CCCC2)C(=O)CNC(=O)c2ccco2)cc1 | 13.6% |
| O=C(c1cccc2ccccc12)N1CCN(c2ccccc2F)CC1 | 18.4% |
| O=C(CC1NCCNC1=O)Nc1ccc(Oc2ccccc2)cc1 (stereo unspecified) | 32.3% (active) |
| O=C(NCCc1ccccn1)c1ccc(COc2ccccc2)o1 | 13.5% |
| COCCN(CC(=O)Nc1ccccc1C)S(=O)(=O)c1ccc(S(=O)(=O)N2CCCC2)cc1 | 10.3% |
| CC1CCCN(C(=O)Cn2c(=O)oc3ccccc32)C1 (stereo unspecified) | -0.77% |
| COc1ccccc1-c1cc(C(=O)NCCCn2ccnc2)no1 | 1.27% |
| O=C(Cn1cnc2c(nnn2-c2ccccc2)c1=O)N1CCC(Cc2ccccc2)CC1 | 12.9% |
| Cn1c(SCc2c(F)cccc2Cl)nnc1-c1cnccn1 | -5.66% |
| COc1ccccc1N1CCN(c2nc3ccccc3n3nnnc23)CC1 | -4.06% |
| CN1C(C)(C)CC(NC(=O)CCC(=O)NC2CC(C)(C)N(C)C(C)(C)C2)CC1(C)C | 9.95% |
| CCCN1C2=C(C(=O)CCC2)C(c2ccc(O)c(Br)c2)C2=C1CCCC2=O | 3.41% |
| Cc1nn(C(=O)c2ccoc2C)c(N)c1-c1ccccc1 | 10.4% |
| O=C1c2cccnc2C(=O)N1Cc1cccs1 | 14.6% |
| COc1ccc(-n2nnc3c(=O)n(CC(=O)N4CCC(Cc5ccccc5)CC4)cnc32)cc1 | 21.3% |
| CCCNC(=O)Nc1ccccc1C(=O)Nc1ccc(OC)cc1 | 6.47% |

| SMILES | inhibition |
| --- | --- |
| CCN(c1ccc2c(c1)OCO2)S(=O)(=O)c1cc(Br)cc2c1N(C(=O)C1CC1)CC2 | -0.915% |
| O=C(N1CCOCC1)N(Cc1ccccc1)c1ccccn1 | -5.66% |
| Cc1onc(-c2ccccc2Cl)c1C(=O)NCCn1ccc2ccccc21 | 7.02% |
| CCc1c(C)nc2ncnn2c1N1CCC(C(=O)NCc2ccc3c(c2)OCO3)CC1 | 20.2% |
| CC(C)CCNC(=O)CN(C(=O)Cn1nnc(-c2ccc(F)cc2)n1)C1CCCC1 | 0.465% |
| CCOC(=O)c1cccc(NC(=O)CCc2c(C)nc3ncnn3c2C)c1 | 1.8% |
| COC(=O)Cc1c(C)c2ccc(OCC(=O)NCc3ccc4c(c3)OCO4)cc2oc1=O | 4.91% |
| CCOc1ccc(OCC)c(NC(=O)C2CCN(S(=O)(=O)c3c(C)noc3C)CC2)c1 | 4.52% |
| COc1ccc(-c2nc3n(c2Br)CCC3)cc1 | 7.42% |
| COCCNC(=O)Cn1cc2c(n1)CCCCC2 | 3.37% |
| O=C(c1cc(-c2ccc(O)cc2)on1)N1CCCc2ccccc21 | 9.64% |
| Cc1ccc(-c2nc(CS(=O)CC(=O)N3CCN(c4ncccn4)CC3)c(C)o2)cc1 (stereo unspecified) | 22.7% |
| O=C(Cn1nc(C(F)(F)F)c2c1CCC2)NCc1ccc(F)cc1 | -10.2% |
| Cc1ccc(C2CC(c3cccc(Br)c3)n3nc(N)nc3N2)cc1 (stereo unspecified) | 11.6% |
| COc1ccc(-c2noc(-c3cccc(OC)c3OC)n2)cc1OC | 21.6% |
| O=C(CC1Nc2ccccc2NC1=O)Nc1ccccc1 (stereo unspecified) | -0.205% |
| c1c2c(cc3sc(N4CCCCC4)nc13)OCCO2 | -3.86% |
| O=C(CCOc1ccccc1)NCc1ccccc1 | 12.9% |
| O=c1c2ccccc2nc(CSc2nnnn2-c2ccccc2)n1-c1ccccc1 | 16.5% |

Source: PubChem BioAssay AID1235 (PCMD, 2008)
